Results of several laboratories.
Lines come from different studies, so protocols differ.
PIK3CG: Phosphatidylinositol 4,5-bisphosphate 3-kinase catalytic subunit gamma isoform (PIK3CG, Homo sapiens, UniProt P48736)
ADRA2B: Alpha-2B adrenergic receptor (ADRA2B, Homo sapiens, UniProt P18089)

CN1CCc2nc(NC(=O)C3=NN(c4ccc(F)cc4)C(C(N)=O)C3)sc2C1 (stereo not drawn)  Kd (DDB1- and CUL4-associated factor 7 (Homo sapiens, UniProt P61962); binding; SPR): > 71 µM
Cc1cccc(N=C2C(=O)Nc3ccccc32)c1  IC50 (PIK3CG; enzyme activity; inhibitor; ADP detection): 0.0204 µM
Cc1cc(Oc2ncccc2CN2CCN(c3ccccc3O)CC2)ccc1-c1c(C)c(=O)[nH]c(=O)n1C  Ki (ADRA2B; ligand displacement; radioligand): 0.0975 µM
CC(C)C[C@H](NC(=O)[C@H](CC(C)C)NC(=O)[C@H](Cc1c[nH]c2ccccc12)NC(=O)[C@H](CCC(N)=O)NC(=O)[C@@H](NC(=O)[C@H](Cc1ccccc1)NC(=O)[C@H](CC(=O)O)NC(=O)[C@H](CCC(N)=O)NC(=O)[C@H](C)NC(=O)[C@H](C)NC(=O)[C@H](CCCNC(=N)N)NC(=O)[C@H](CCC(=O)O)NC(=O)[C@H](CC(=O)O)NC(=O)[C@H](CC(C)C)NC(=O)[C@H](Cc1ccc(O)cc1)NC(=O)[C@H](CCCCN)NC(=O)[C@H](CO)NC(=O)[C@H](Cc1ccc(O)cc1)NC(=O)[C@H](CC(=O)O)NC(=O)[C@H](CO)NC(=O)[C@@H](NC(=O)[C@H](Cc1ccccc1)NC(=O)[C@@H](NC(=O)CNC(=O)[C@H](CCC(N)=O)NC(=O)C(C)(C)NC(=O)[C@@H](N)Cc1c[nH]cn1)[C@@H](C)O)[C@@H](C)O)C(C)C)C(=O)N[C@@H](CC(=O)O)C(=O)NCC(=O)NCC(=O)N1CCC[C@H]1C(=O)N[C@@H](CO)C(=O)N[C@@H](CC(C)C)C(=O)N[C@@H](CCCNC(=N)N)C(=O)N[C@@H](Cc1c[nH]cn1)C(=O)N[C@@H](Cc1ccc(O)cc1)C(=O)N[C@@H](CC(C)C)C(=O)N[C@@H](CC(N)=O)C(=O)N[C@@H](CC(C)C)C(=O)N[C@H](C(=O)N[C@H](C(=O)N[C@@H](CCCNC(=N)N)C(=O)N[C@@H](CCC(N)=O)C(=O)N[C@@H](CCCNC(=N)N)C(=O)N[C@@H](Cc1ccc(O)cc1)C(N)=O)[C@@H](C)O)C(C)C  EC50 (Glucagon receptor (GCGR, Homo sapiens, UniProt P47871); reporter gene; agonist; luciferase): 0.00012 µM
Cc1cc(Oc2ncccc2CN2CCN(c3cccc(Cl)c3Cl)CC2)ccc1-c1c(C)c(=O)[nH]c(=O)n1C  Ki (ADRA2B; ligand displacement; radioligand): 0.113 µM
Cc1cccc(N=C2C(=O)N(Cc3ccccc3)c3ccccc32)c1  IC50 (PIK3CG; enzyme activity; inhibitor; ADP detection): 0.00045 µM
Cc1cc(Oc2ncccc2CN2CCN(C(c3ccccc3)c3ccccc3)CC2)ccc1-c1c(C)c(=O)[nH]c(=O)n1C  Ki (ADRA2B; ligand displacement; radioligand): 0.172 µM
Cn1ccc(-c2ccc(-c3cc(C(=O)O)cc4cc(-c5ccc(C(F)(F)F)cc5)ccc34)cc2)n1  Ki (Sigma intracellular receptor 2 (TMEM97, Homo sapiens, UniProt Q5BJF2); cell-free assay; radioligand): 1.9 µM
O=C1C(=Nc2cccc(Cl)c2)c2ccccc2N1Cc1ccc([N+](=O)[O-])cc1  IC50 (PIK3CG; enzyme activity; inhibitor; ADP detection): 0.00239 µM
Cc1cc(Oc2ncccc2CN2CCN(c3ccc(Cl)cc3)CC2)ccc1-c1c(C)c(=O)[nH]c(=O)n1C  Ki (ADRA2B; ligand displacement; radioligand): 0.338 µM
O=C1C(=Nc2ccc(Cl)cc2)c2ccccc2N1Cc1ccc(Br)cc1  IC50 (PIK3CG; enzyme activity; inhibitor; ADP detection): 0.00593 µM
NC(=O)C1CN(C(=O)CCl)c2ccccc2O1 (stereo not drawn)  Kd (Creatine kinase U-type, mitochondrial (CKMT1A, Homo sapiens, UniProt P12532); binding; MST): 13 µM
